Data taken from publication PMC10471475 (Parasites, Hosts and Diseases, 2023).
Values joined by “and” are separate entries in the source; they are usually repeats but may differ in a detail not shown here. Equal entries are not always repeated. Marks after values point to notes of the source that are not given here.

Tests used:
[1] = Pharmacokinetic analysis of N-89 in mice after single po or iv administration; type: in vivo, ICR mice; conditions: for plasma concentration: detection limit 5 ng/ml
Outline: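 Male ICR mice got a single dose of test compound: 75 mg/kg po in olive oil or 30 mg/kg iv in 10% ethanol/10% Cremophor EL/80% saline. Blood sampled 0.25–10 h, one sample per mouse, 5 mice per time. Plasma obtained by centrifugation 10 min, 945 g, 4°C, acetonitrile-extracted, then LC/MS/MS (detection limit 5 ng/ml). Cmax observed; AUC and MRT from the mean time course (n=5).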

[2] = tested on: P. berghei (NK65 strain); test: Peters' 4-day suppressive test by different administration routes; type: in vivo, Plasmodium berghei
Outline: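 Peters' 4-day test: male ICR mice, iv inoculation of 1×10^5 P. berghei NK65-infected erythrocytes. First dose 2 h post-inoculation, then dosing on days 0–3. Routes and doses: po 0–80 mg/day in olive oil; iv 0–80 mg/day in ethanol/Cremophor EL/saline 10:10:80; sq 0–8 mg/day in the iv vehicle. Vehicle controls; 5 mice/group. Day-4 thin-film parasitemia, expressed as percent reduction; ED50/ED90 by sigmoidal dose-response fit.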

[3] = tested on: P. berghei (NK65 strain); test: Antimalarial activity following repeated oral dosing; type: in vivo, Plasmodium berghei; conditions: for Parasitemia day 1: before treatment (treatment days 2-4); for Parasitemia day 2: start of treatment
[4] = tested on: P. falciparum; conditions: cited from earlier work
[5] = tested on: mouse mammary tumor FM3A cells; conditions: in vitro; cited from earlier work
[6] = tested on: malaria parasites in mice; conditions: ointment, transdermal, cited from earlier work
[7] = tested on: P. berghei; conditions: cited from earlier work
[8] = ICR, mouse, plasma, iv, 30 mg/kg
[9] = ICR, mouse, plasma, po, 75 mg/kg
[10] = po, olive oil, 4 days, parasitemia on day 4
[11] = 50 mg/kg po thrice daily days 2-4
[12] = 50 mg/kg po thrice daily for 3 days
[13] = 75 mg/kg po 3 times daily days 2-4

## C1CCCCCC2(CCCCC1)OOCCCOO2 [N-89, 1,2,6,7-tetraoxaspiro[7.11]nonadecane]
[1]; [8]
  AUC(0-inf): 13600 ng·h/mL
  AUC(0-t): 13600 ng·h/mL
  MRT: 14.4 min
  Vd: 0.53 L/kg
  clearance: 36.8 mL/min/kg
  concentration at 0.25 h: 18.3 µg/mL
  half-life: 90 min
[1]; ICR, mouse, plasma, oral, 75 mg/kg
  bioavailability: 7.01%
[1]; [9]
  AUC(0-inf): 2380 ng·h/mL
  AUC(0-t): 2370 ng·h/mL
  Cmax: 1.59 µg/mL
  MRT: 107 min
  Tmax: 45 min
  concentration at 8 h: 0.0081 µg/mL
  half-life: 58.2 min
[1]; mice, 30 mg/kg iv, at 5 h
  plasma concentration: could not be detected
[1]; mice, 75 mg/kg po, at 10 h
  plasma concentration: could not be detected
[1]; mice, single dose 75 mg/kg po (Table 1)
  Cmax: 1590 µg/mL
[2]; Plasmodium berghei, 96 h, sq, ethanol:Cremophor EL:saline 1:1:8, 4 days
  ED50: 2.5 ± 1.1 mg/kg
[2]; Plasmodium berghei, iv, 96 h, iv, ethanol:Cremophor EL:saline 1:1:8, 4 days
  ED50: 14.5 ± 1.9 mg/kg
[2]; iv, ethanol:Cremophor EL:saline 1:1:8, 4 days
  ED90: 21.0 ± 0.8 mg/kg
[2]; [10]
  ED50: 20.5 ± 2.0 mg/kg
  ED90: 43.5 ± 1.5 mg/kg
[2]; sq, ethanol:Cremophor EL:saline 1:1:8, 4 days
  ED90: 3.8 ± 1.0 mg/kg
[3]; 50 mg/kg po group
  Parasitemia day 1: 0.10±0.04%
[3]; [11]
  Parasitemia day 3: 0.11±0.06%
  Parasitemia day 4: 0.01±0.01%
  Parasitemia day 5: 0.002±0.004^c %
  Parasitemia day 6: 0.00^b %
  parasitemia of the one mouse not yet cured on day 5: 0.01%
  Parasitemia day 2: 0.51±0.14%
[3]; [12]
  cure effect: complete cure effect
  day on which parasites were eliminated / all mice cured, no recurrence to day 30: 6 days
[3]; [13]
  Parasitemia day 3: 0.26±0.05%
  Parasitemia day 4: 0.01±0.01^a %
  Parasitemia day 5: 0.00^b %
  Parasitemia day 6: 0.00%
  parasitemia of the 4 mice not yet cured on day 4: below 0.015%
  Parasitemia day 2: 0.70±0.19%
[3]; 75 mg/kg po 3 times daily for 3 days
  day on which parasites were eliminated / all mice cured, no recurrence to day 30: 5 days and 4 to 5 days
[3]; 75 mg/kg po group
  Parasitemia day 1: 0.09±0.07%
[4]
  EC50 value of P. falciparum in vitro: 6.8 ng/mL
[5]
  toxicity against P. falciparum relative to FM3A cells (selective toxicity): 350 fold
[6]; 60 mg/kg twice daily for 4 days at 0.2% parasitemia
  day from which parasites disappeared post-treatment: 7 days
[6]; 60 mg/kg twice daily for 4 days
  recurrence and dermal irritation: without parasite recurrence or dermal irritation

## C[C@H]1[C@@H](OCc2ccc(C(=O)O)cc2)O[C@@H]2O[C@@]3(C)CC[C@H]4[C@H](C)CC[C@@H]1[C@@]24OO3 [artelinic acid]
[7]; gel applied topically twice/day x 3 days post-infection, dose 270 mg/kg
  effect of topical gel on infected mice: prevented the death

## CO[C@H]1O[C@@H]2O[C@@]3(C)CC[C@H]4[C@H](C)CC[C@@H]([C@H]1C)[C@@]24OO3 [artemether]
[7]; improved formulation, same experimental conditions, dose 60 mg/kg
  effect of topical formulation on infected mice: efficient
